Measured values of several laboratories.
Compare with care: the assays were run in different laboratories.
Cell line: A549
Effect on: cell growth or viability

`N.N.[Cl][Pt][Cl]` gave an IC50 of 50.8 µM (MTT; 72 h).
`C[C@H](NC(=O)[C@H](Cc1c[nH]cn1)NC(=O)[C@H](Cc1c[nH]c2ccccc12)NC(=O)[C@H](CCCCN)NC(=O)[C@H](Cc1c[nH]c2ccccc12)NC(=O)[C@H](Cc1c[nH]c2ccccc12)NC(=O)[C@H](CCCNC(=N)N)NC(=O)[C@H](Cc1c[nH]c2ccccc12)NC(=O)[C@H](Cc1c[nH]cn1)NC(=O)[C@@H](N)CCCNC(=N)N)C(=O)N[C@@H](CCCNC(=N)N)C(=O)N[C@@H](Cc1c[nH]c2ccccc12)C(=O)N[C@@H](Cc1c[nH]c2ccccc12)C(N)=O` gave an IC50 of 49 µM (MTT; 24 h).
`c1ccc([Se][Au]=[c]2n(C3CCCCC3)ccn2C2CCCCC2)cc1` has an IC50 of 0.9 µM (crystal violet).
The IC50 of `[C-]#[O+].[C-]#[O+].[C-]#[O+].[C-]#[O+].[C-]#[O+].[C-]#[O+].[C-]#[O+].[C-]#[O+].[C-]#[O+].[C-]#[O+].[Mn].[Mn]` is reported as 20.9 µM (MTT; 48 h).
`CC(C)C[C@H](NC(=O)[C@H](CO)NC(=O)[C@H](CO)NC(=O)CNC(=O)[C@@H]1CCCN1C(=O)[C@H](Cc1ccc(O)cc1)NC(=O)[C@H](CC(C)C)NC(=O)[C@H](CO)NC(=O)[C@H](CS)NC(=O)[C@H](CC(C)C)NC(=O)[C@@H](N)CC(C)C)C(=O)O` gave an IC50 of greater than 100 µM (MTT; 72 h).
With `CC(C)C[C@H](NC(=O)[C@H](CCCCN)NC(=O)CN)C(=O)N[C@@H](C)C(=O)N[C@@H](CCCCN)C(=O)N[C@@H](CCCCN)C(=O)N[C@@H](CC(C)C)C(=O)N[C@@H](Cc1ccccc1)C(=O)N[C@@H](CCCCN)C(=O)N[C@@H](CCCCN)C(=O)N[C@@H](CC(C)C)C(=O)N[C@@H](CCCCN)C(=O)N[C@@H](Cc1ccc(O)cc1)C(N)=O` the IC50 was 356 µM (MTT; 24 h).
For `N.N.[Cl][Pt][Cl]`, the IC50 was 1.2 µM.
`C#CC[C@@H]1NC(=O)[C@@H](CCCNC(=N)N)NC(=O)[C@H]([C@@H](C)O)NC(=O)[C@@H](CCCN)NC(=O)[C@H](Cc2ccccc2)NC(=O)[C@@H](Cc2ccccc2)NC1=O` has an IC50 of greater than 100 µM (ATP luminescence).
